From ChEMBL document CHEMBL1144008, “Synthesis, nitric oxide release, and anti-leukemic activity of glutathione-activated nitric oxide prodrugs: Structural analogues of PABA/NO, an anti-cancer lead compound” (Bioorg Med Chem, 2008)

Columns and labels:
[1] = Nitric oxide release at 100 to 150 nM in pH7.4 in presence of GSH; type: functional
Method in brief: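 Performed in 0.1 M pH 7.4 phosphate buffer with 1 mM GSH, sparged with inert gas until detector baseline was steady. Prodrug stock injected to final 100–150 nM. NO release followed at 37 °C. Area under the release curve integrated to give mol NO released per mol compound.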

HL-60 = assay: Antiproliferative activity against human HL60 cells by MTS assay; type: functional, cell-based
Method in brief: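 HL-60 human myeloid leukemia cells grown in RPMI 1640 with 10% FBS, 37 °C, 5% CO2. Seeded 10,000 cells/100 µL; compounds (DMSO stocks serially diluted in PBS, final DMSO 0.5%) added 24 h after plating. Viable cells read by MTS after 3 days. IC50 from nonlinear fit of absorbance vs concentration to a Hill-slope equation.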

Structure (SMILES)	Activity [1] [%]	IC50 (HL-60) [µM]
CN(C)/[N+]([O-])=N/Oc1cc(Nc2ccc(CO)cc2)c([N+](=O)[O-])cc1[N+](=O)[O-]	100	6.8
CN(C)/[N+]([O-])=N/Oc1cc(OC(=O)c2ccccc2)c([N+](=O)[O-])cc1[N+](=O)[O-]	15	> 25
CC(C)Cc1ccc(C(C)C(=O)Oc2cc(O/N=[N+](\[O-])N(C)C)c([N+](=O)[O-])cc2[N+](=O)[O-])cc1 (stereo not given)	0	> 25
CC(=O)Nc1ccc(Oc2cc(O/N=[N+](\[O-])N(C)C)c([N+](=O)[O-])cc2[N+](=O)[O-])cc1	93	2.3
CN(C)c1ccc(C(=O)Oc2cc(O/N=[N+](\[O-])N(C)C)c([N+](=O)[O-])cc2[N+](=O)[O-])cc1	30	> 25
CC(=O)Nc1ccc(C(=O)Oc2cc(O/N=[N+](\[O-])N(C)C)c([N+](=O)[O-])cc2[N+](=O)[O-])cc1	20	22
CC(=O)Nc1ccc(S(=O)(=O)Oc2cc(O/N=[N+](\[O-])N(C)C)c([N+](=O)[O-])cc2[N+](=O)[O-])cc1	96	3.9
CNc1ccc(C(=O)Oc2cc(O/N=[N+](\[O-])N(C)C)c([N+](=O)[O-])cc2[N+](=O)[O-])cc1	73	3.9
CN(C)/[N+]([O-])=N/Oc1cc(OC(=O)c2ccc(N)cc2)c([N+](=O)[O-])cc1[N+](=O)[O-]	63	13
CC(=O)Oc1ccccc1C(=O)Oc1cc(O/N=[N+](\[O-])N(C)C)c([N+](=O)[O-])cc1[N+](=O)[O-]	7	> 25
CCN(C(=O)c1ccccc1)c1cc(O/N=[N+](\[O-])N(C)C)c([N+](=O)[O-])cc1[N+](=O)[O-]	100	1.4
CN(C(=O)c1ccccc1)c1cc(O/N=[N+](\[O-])N(C)C)c([N+](=O)[O-])cc1[N+](=O)[O-]	99	1.6
CN(C)/[N+]([O-])=N/Oc1cc(OC(=O)c2cccnc2)c([N+](=O)[O-])cc1[N+](=O)[O-]	4	> 25
CN(C)/[N+]([O-])=N\Oc1cc(O)c([N+](=O)[O-])cc1[N+](=O)[O-]	0	> 25
COc1ccc2cc(C(C)C(=O)Oc3cc(O/N=[N+](\[O-])N(C)C)c([N+](=O)[O-])cc3[N+](=O)[O-])ccc2c1 (stereo not given)	5	> 25
